Measurements from ChEMBL document CHEMBL1154716, “Synthesis of some new S-triazine based chalcones and their derivatives as potent antimicrobial agents” (2010).
≈ marks a conversion by molar mass, not a printed value. Calls of active or inactive are those of the source. No cut-off for these calls is given here.

Tests used:
Pseudomonas aeruginosa [1] = assay: Antimicrobial activity against Pseudomonas aeruginosa at 1 umol/spot after 18 hrs by TLC-bioautographic method; assay type: functional
Outline: (§1)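 TLC bioautography. Samples are spotted on silica gel TLC plates, then sprayed with bacteria (1.0 × 10^5 cfu/ml) in tryptic soy broth. Plates are incubated 18 h at 37 C and sprayed with 3% aqueous p-iodonitrotetrazolium violet. After a further 3 h, growth is stopped with 70% EtOH. White zones on a pink background are scored as inhibition-zone diameter with standard errors.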

Pseudomonas aeruginosa [2] = assay: Antimicrobial activity against Pseudomonas aeruginosa after 24 hrs by microdilution technique; assay type: functional
Outline: (§2)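 Broth microdilution in LB medium. Inoculum is 1.0 × 10^4 cfu per well, from a saline-adjusted suspension of 1.0 × 10^5 cfu/ml. Compounds are dissolved in DMSO. Incubated 24 h at 28 C. MIC is the lowest concentration with no visible growth under a binocular microscope. MBC is read by subculture into fresh broth for 72 h, with no growth taken as 99.5% kill. OD is read at 655 nm.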

Bacillus cereus [3] = assay: Antimicrobial activity against Bacillus cereus at 10 ug/disk after 24 hrs by disk diffusion assay; assay type: functional
Outline: (§3)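 Disc diffusion on 4 mm filter discs. Bacteria are grown overnight in LB at 28 C, then adjusted in saline to 1.0 × 10^5 cfu/ml. The suspension is mixed into top agar over peptone agar plates. Plates are incubated 24 h at 28 C, and growth-inhibition zone diameter is measured. Streptomycin and ampicillin controls are applied from a 1 mg/ml stock. Tests are done in duplicate.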

Micrococcus flavus [4] = assay: Antimicrobial activity against Micrococcus flavus at 1 umol/spot after 18 hrs by TLC-bioautographic method; assay type: functional; outline: as §1
Staphylococcus aureus [5] = assay: Antimicrobial activity against Staphylococcus aureus at 1 umol/disk after 24 hrs by disk diffusion assay; assay type: functional; outline: as §3
Listeria monocytogenes [6] = assay: Antimicrobial activity against Listeria monocytogenes at 1 umol/disk after 24 hrs by disk diffusion assay; assay type: functional; outline: as §3
Escherichia coli [7] = assay: Antimicrobial activity against Escherichia coli at 10 ug/disk after 24 hrs by disk diffusion assay; assay type: functional; outline: as §3
Enterobacter cloacae [8] = assay: Antimicrobial activity against Enterobacter cloacae at 1 umol/disk after 24 hrs by disk diffusion assay; assay type: functional; outline: as §3
Listeria monocytogenes [9] = assay: Antimicrobial activity against Listeria monocytogenes after 24 hrs by microdilution technique; assay type: functional; outline: as §2
Escherichia coli [10] = assay: Antimicrobial activity against Escherichia coli at 1 umol/spot after 18 hrs by TLC-bioautographic method; assay type: functional; outline: as §1
Bacillus cereus [11] = assay: Antimicrobial activity against Bacillus cereus at 1 umol/spot after 18 hrs by TLC-bioautographic method; assay type: functional; outline: as §1
Bacillus cereus [12] = assay: Antimicrobial activity against Bacillus cereus after 24 hrs by microdilution technique; assay type: functional; outline: as §2
Pseudomonas aeruginosa [13] = assay: Antimicrobial activity against Pseudomonas aeruginosa at 1 umol/disk after 24 hrs by disk diffusion assay; assay type: functional; outline: as §3
Staphylococcus aureus [14] = assay: Antimicrobial activity against Staphylococcus aureus after 24 hrs by microdilution technique; assay type: functional; outline: as §2
Salmonella typhimurium [15] = assay: Antimicrobial activity against Salmonella Typhimurium at 1 umol/disk after 24 hrs by disk diffusion assay; assay type: functional, organism-based; details: Salmonella enterica subsp. enterica serovar Typhimurium; outline: as §3
Enterobacter cloacae [16] = assay: Antimicrobial activity against Enterobacter cloacae at 10 ug/disk after 24 hrs by disk diffusion assay; assay type: functional; outline: as §3
Listeria monocytogenes [17] = assay: Antimicrobial activity against Listeria monocytogenes at 1 umol/spot after 18 hrs by TLC-bioautographic method; assay type: functional; outline: as §1
Listeria monocytogenes [18] = assay: Antimicrobial activity against Listeria monocytogenes at 10 ug/disk after 24 hrs by disk diffusion assay; assay type: functional; outline: as §3
Micrococcus flavus [19] = assay: Antimicrobial activity against Micrococcus flavus after 24 hrs by microdilution technique; assay type: functional; outline: as §2
Escherichia coli [20] = assay: Antimicrobial activity against Escherichia coli at 1 umol/disk after 24 hrs by disk diffusion assay; assay type: functional; outline: as §3
Salmonella typhimurium [21] = assay: Antimicrobial activity against Salmonella Typhimurium at 10 ug/disk after 24 hrs by disk diffusion assay; assay type: functional, organism-based; details: Salmonella enterica subsp. enterica serovar Typhimurium; outline: as §3
Micrococcus flavus [22] = assay: Antimicrobial activity against Micrococcus flavus at 10 ug/disk after 24 hrs by disk diffusion assay; assay type: functional; outline: as §3
Enterobacter cloacae [23] = assay: Antimicrobial activity against Enterobacter cloacae at 1 umol/spot after 18 hrs by TLC-bioautographic method; assay type: functional; outline: as §1
Staphylococcus aureus [24] = assay: Antimicrobial activity against Staphylococcus aureus at 10 ug/disk after 24 hrs by disk diffusion assay; assay type: functional; outline: as §3
Escherichia coli [25] = assay: Antimicrobial activity against Escherichia coli after 24 hrs by microdilution technique; assay type: functional; outline: as §2
Staphylococcus aureus [26] = assay: Antimicrobial activity against Staphylococcus aureus at 1 umol/spot after 18 hrs by TLC-bioautographic method; assay type: functional; outline: as §1
Salmonella typhimurium [27] = assay: Antimicrobial activity against Salmonella Typhimurium after 24 hrs by microdilution technique; assay type: functional, Salmonella enterica subsp. enterica serovar Typhimurium; outline: as §2
Bacillus cereus [28] = assay: Antimicrobial activity against Bacillus cereus at 1 umol/disk after 24 hrs by disk diffusion assay; assay type: functional; outline: as §3
Enterobacter cloacae [29] = assay: Antimicrobial activity against Enterobacter cloacae after 24 hrs by microdilution technique; assay type: functional; outline: as §2
Salmonella typhimurium [30] = assay: Antimicrobial activity against Salmonella Typhimurium at 1 umol/spot after 18 hrs by TLC-bioautographic method; assay type: functional, Salmonella enterica subsp. enterica serovar Typhimurium; outline: as §1
Micrococcus flavus [31] = assay: Antimicrobial activity against Micrococcus flavus at 1 umol/disk after 24 hrs by disk diffusion assay; assay type: functional; outline: as §3
Pseudomonas aeruginosa [32] = assay: Antimicrobial activity against Pseudomonas aeruginosa at 10 ug/disk after 24 hrs by disk diffusion assay; assay type: functional; outline: as §3

MIC (Pseudomonas aeruginosa [2]) [µM]	MIC (Listeria monocytogenes [9]) [µM]	MIC (Bacillus cereus [12]) [µM]	MIC (Staphylococcus aureus [14]) [µM]	SMILES	inhibition zone (IZ) (Pseudomonas aeruginosa [1])	MBC (Pseudomonas aeruginosa [2]) [µM]	inhibition zone (IZ) (Bacillus cereus [3])	inhibition zone (IZ) (Micrococcus flavus [4])	inhibition zone (IZ) (Staphylococcus aureus [5])	inhibition zone (IZ) (Listeria monocytogenes [6])	inhibition zone (IZ) (Enterobacter cloacae [8])	MBC (Listeria monocytogenes [9])	inhibition zone (IZ) (Escherichia coli [10])	inhibition zone (IZ) (Bacillus cereus [11])	MBC (Bacillus cereus [12]) [µM]	inhibition zone (IZ) (Pseudomonas aeruginosa [13])	MBC (Staphylococcus aureus [14]) [µM]	inhibition zone (IZ) (Salmonella typhimurium [15])	inhibition zone (IZ) (Enterobacter cloacae [16])	inhibition zone (IZ) (Listeria monocytogenes [17]) [millimeter]	further results
756 (≈ 401 µg/mL)	756 (≈ 401 µg/mL)	378 (≈ 201 µg/mL)	756 (≈ 401 µg/mL)	CC(=O)N1N=C(c2ccc(Nc3nc(Nc4ccccc4)nc(Nc4ccccc4)n3)cc2)CC1c1ccco1 (stereo not given)	inactive	756 (≈ 401 µg/mL)	inactive	inactive	inactive	inactive	inactive	inactive	inactive	inactive	756 (≈ 401 µg/mL)	inactive	756 (≈ 401 µg/mL)	inactive	inactive	0.08	inhibition zone (IZ) (Escherichia coli [7]): inactive; inhibition zone (IZ) (Listeria monocytogenes [18]): inactive; MBC (Micrococcus flavus [19]): 756 µM (≈ 401 µg/mL); MIC (Micrococcus flavus [19]): 378 µM (≈ 201 µg/mL); inhibition zone (IZ) (Escherichia coli [20]): inactive; inhibition zone (IZ) (Salmonella typhimurium [21]): inactive; zone of inhibition at 10 µg/disc (Micrococcus flavus [22]; read-out: IZ): 10 mm; inhibition zone (IZ) (Enterobacter cloacae [23]): 0.09 millimeter; inhibition zone (IZ) (Staphylococcus aureus [24]): inactive; MBC (Escherichia coli [25]): 756 µM (≈ 401 µg/mL); MIC (Escherichia coli [25]): 378 µM (≈ 201 µg/mL); inhibition zone (IZ) (Staphylococcus aureus [26]): 0.07 millimeter; MIC (Salmonella typhimurium [27]; Salmonella enterica): 756 µM (≈ 401 µg/mL); MBC (Salmonella typhimurium [27]; Salmonella enterica subsp. enterica serovar Typhimurium): inactive; inhibition zone (IZ) (Bacillus cereus [28]): inactive; MBC (Enterobacter cloacae [29]): inactive; MIC (Enterobacter cloacae [29]): 756 µM (≈ 401 µg/mL); inhibition zone (IZ) (Salmonella typhimurium [30]): 0.09 millimeter; inhibition zone (IZ) (Micrococcus flavus [31]): 0.05 millimeter; inhibition zone (IZ) (Pseudomonas aeruginosa [32]): inactive
378 (≈ 200 µg/mL)	378 (≈ 200 µg/mL)	189 (≈ 100 µg/mL)	378 (≈ 200 µg/mL)	O=C(/C=C/c1ccc([N+](=O)[O-])cc1)c1ccc(Nc2nc(Nc3ccccc3)nc(Nc3ccccc3)n2)cc1	inactive	756 (≈ 400 µg/mL)	inactive	0.05 millimeter	inactive	inactive	inactive	756 µM (≈ 400 µg/mL)	inactive	inactive	378 (≈ 200 µg/mL)	inactive	756 (≈ 400 µg/mL)	inactive	inactive	0.07	zone of inhibition at 10 µg/disc (Escherichia coli [7]; read-out: IZ): 6 mm; inhibition zone (IZ) (Listeria monocytogenes [18]): inactive; MBC (Micrococcus flavus [19]): 378 µM (≈ 200 µg/mL); MIC (Micrococcus flavus [19]): 189 µM (≈ 100 µg/mL); inhibition zone (IZ) (Escherichia coli [20]): 0.03 millimeter; inhibition zone (IZ) (Salmonella typhimurium [21]): inactive; inhibition zone (IZ) (Micrococcus flavus [22]): inactive; inhibition zone (IZ) (Enterobacter cloacae [23]): 0.09 millimeter; inhibition zone (IZ) (Staphylococcus aureus [24]): inactive; MBC (Escherichia coli [25]): 378 µM (≈ 200 µg/mL); MIC (Escherichia coli [25]): 189 µM (≈ 100 µg/mL); inhibition zone (IZ) (Staphylococcus aureus [26]): inactive; MBC (Salmonella typhimurium [27]; Salmonella enterica): 756 µM (≈ 400 µg/mL); MIC (Salmonella typhimurium [27]; Salmonella enterica): 378 µM (≈ 200 µg/mL); inhibition zone (IZ) (Bacillus cereus [28]): inactive; MBC (Enterobacter cloacae [29]): 378 µM (≈ 200 µg/mL); MIC (Enterobacter cloacae [29]): 189 µM (≈ 100 µg/mL); inhibition zone (IZ) (Salmonella typhimurium [30]): 0.08 millimeter; inhibition zone (IZ) (Micrococcus flavus [31]): inactive; inhibition zone (IZ) (Pseudomonas aeruginosa [32]): inactive
